# Compound activity: PubChem, Sanford-Burnham Center for Chemical Genomics
# Compounds with a hit are over-represented: about 3.1% of the library has one in this group of screens.
# SENP6 inh: SENP6 protease inhibitors, primary screen, biochemical, luminescence, uHTS; 330,000 tested, 1.8% active; inhibition, % at 10 µM; Sentrin-specific protease 6 (Homo sapiens), Q9GZR1; Recombinant SENP6 catalytic domain, aminoluciferin luminescence; AID 2599, 2010;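 active = inhibition above about 50% at the single tested dose, limit read from the data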;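 note: plate controls were DMSO wells with enzyme for no effect and DMSO wells lacking enzyme for full effect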
# SENP8 block-1: SENP8 protease inhibitors, primary screen, biochemical, luminescence; purified SENP8, Z-RLRGG-aminoluciferin cleavage; 330,000 tested, 1.2% active; inhibition, % at 10 µM; Sentrin-specific protease 8 (Homo sapiens), Q96LD8; in the data active = inhibition above about 50%
# Target sequence (Q96LD8 whole entry, looked up): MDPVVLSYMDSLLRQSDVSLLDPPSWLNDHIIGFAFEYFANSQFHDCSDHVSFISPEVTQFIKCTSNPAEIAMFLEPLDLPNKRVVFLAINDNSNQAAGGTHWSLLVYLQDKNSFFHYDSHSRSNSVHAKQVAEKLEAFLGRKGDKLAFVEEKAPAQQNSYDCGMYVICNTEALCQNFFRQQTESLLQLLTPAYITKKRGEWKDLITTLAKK
# SENP8 block-2: human SENP8 protease inhibitors, primary screen, biochemical, fluorescence, Nedd8 protein substrate, uHTS; inhibition, % at 20 µM; 360,000 tested, 0.64% active; recombinant SENP8; in the data active = inhibition mostly above about 40%, no sharp cut-off; inactive = mostly below about 27%
# SENP7 block: SENP7 protease inhibitors, primary screen, biochemical, luminescence, uHTS | Sentrin-specific protease 7 (Homo sapiens), Q9BQF6 | recombinant SENP7, Z-RLRGG-aminoluciferin luminescence, 40 min | inhibition, % at 5 µM | 330,000 tested, 1.5% active;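 active = inhibition above about 50% at the single test dose, limit read from the data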;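 note: plate controls were DMSO with enzyme for no effect and no enzyme buffer wells for full effect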
# Target sequence (Q9BQF6 706-1050 limits assumed): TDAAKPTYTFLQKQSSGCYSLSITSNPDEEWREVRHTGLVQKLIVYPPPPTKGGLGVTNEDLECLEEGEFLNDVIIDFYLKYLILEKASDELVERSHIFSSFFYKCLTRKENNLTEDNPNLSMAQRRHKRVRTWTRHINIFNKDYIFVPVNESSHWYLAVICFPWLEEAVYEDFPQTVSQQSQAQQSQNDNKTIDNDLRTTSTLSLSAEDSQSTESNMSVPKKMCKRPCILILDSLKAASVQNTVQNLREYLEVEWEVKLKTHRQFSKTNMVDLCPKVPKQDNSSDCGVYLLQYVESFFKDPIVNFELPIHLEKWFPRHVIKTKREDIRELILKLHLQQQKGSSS
# Apaf1 inhib: inhibitors of human Apaf-1 apoptosome, primary screen, biochemical, DEVD-Rh110 fluorescence, uHTS; Apoptotic protease-activating factor 1 (Homo sapiens), O14727; reconstituted apoptosome caspase-3 activity; inhibition, % at 20 µM; 330,000 tested, 0.71% active; AID 489030, 2010; active = inhibition of at least 40% at 20 µM;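 note: plate controls were DMSO wells for no effect and DEVD-CHO caspase inhibitor wells for full effect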
#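 Material: reconstituted apoptosome with Apaf-1, cytochrome c, caspase-9, procaspase-3, dATP; medium: pH 7.5 Hepes buffer with CHAPS, BSA, DTT; also added: cytochrome c and DEVD-Rh110 substrate; timing: 30 min plus 50 min, RT; signal: Rh110 fluorescence intensity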
# UBC13 inh: UBC13 polyubiquitin chain formation inhibitors, primary screen, biochemical, TR-FRET, uHTS; Ubiquitin-conjugating enzyme E2 N (Homo sapiens), P61088; inhibition, % at 20 µM; 330,000 tested, 0.47% active; AID 485273, 2010; in the data active = inhibition above about 45%, passing the limit was not always enough
# SENP8 inh conf: human SENP8 protease inhibitors, confirmation, biochemical, Nedd8 protein substrate, single concentration; 1,400 tested, 15% active; inhibition, % at 25 µM; AID 624319, 2012; shares compounds with SENP8 block-2; purified SENP8, Nedd8-AMC/pro-Nedd8 cleavage fluorescence, 30 min; in the data active = inhibition mostly above about 39%, no sharp cut-off; inactive = mostly below about 34%
# The depositor's hits bear a star; nt = not tested or not shown.
SMILES,SENP6 inh,SENP8 block-1,SENP8 block-2,SENP7 block,Apaf1 inhib,UBC13 inh,SENP8 inh conf
COCCN1C(=O)CCC1(C)C(=O)NC1CCCCC1 (stereo not drawn),nt,nt,12,nt,nt,nt,nt
CCN1CCN(c2ccc([N+](=O)[O-])c(Sc3nc4ccccc4[nH]3)c2)CC1,-10,0,41*,8,4,-4,18
C=CCn1ccc(=NC=C(C#N)C#N)c2ccccc21,4,1,45*,7,-20,2,21
O=C1c2c(O)cc(O)cc2O[C@H](c2ccc(O)cc2)[C@H]1O,-13,-16,62*,1,8,7,21
CCC(C)C(NC(N)=O)C(=O)Nc1ccc(OCc2ccccc2)cc1 (stereo not drawn),0,2,49*,8,-33,-1,20
CC1=C(SCCC#N)S/C(=C2\SC(C)=C(SCCC#N)S2)S1,-6,2,46*,3,5,-2,69*
O=C1CC(c2ccc(O)cc2)Oc2cc(O)ccc21 (stereo not drawn),11,15,51*,8,6,7,-14
O=C(NC1CCCC1)C(c1cccs1)N(Cc1ccco1)C(=O)c1csnn1 (stereo not drawn),-10,5,40*,6,5,7,4
CCn1nccc1NC(=O)c1csc([C@@H]2C[C@H](O)[C@@H](CO)O2)n1,nt,nt,23,nt,nt,nt,nt
CC1CC(=O)Nc2ccc([N+](=O)[O-])cc2N1C (stereo not drawn),0,2,14,-1,-5,-5,nt
Nc1nc(NCCOCCO)nc(NC2CCCCC2)c1[N+](=O)[O-],0,-1,47*,0,11,-4,-1
CC1(C)OC(=O)C2=C(C[C@@H](C3CCCC3)O[C@H]2c2ccc(Cl)cc2)O1,nt,nt,23,nt,nt,nt,nt
COc1cc(-n2c(C)nc3ncn(-c4ccccc4)c3c2=O)cc(OC)c1OC,nt,nt,10,nt,nt,nt,nt
N#CC(c1ccc(Cl)nn1)c1ccccc1Cl (stereo not drawn),-8,3,41*,5,2,10,9
O=C(c1ccc(Cl)cc1Cl)N1CCc2ccccc21,4,2,6,9,-3,-1,nt
COc1ccc(NC(=O)CN2c3cccc4cccc(c34)S2(=O)=O)cc1OC,nt,nt,-275,nt,nt,nt,nt
CCCCCc1ccc2cc(C#N)ccc2n1,nt,nt,14,nt,nt,nt,nt
CC(OC(=O)CCN=C1NS(=O)(=O)c2ccccc21)C(=O)Nc1ccc(N(C)C)cc1 (stereo not drawn),-18,-14,45*,8,0,-8,18
Cc1cc(C)c2c(c1)/C(=N/Nc1ccc(S(N)(=O)=O)cc1[N+](=O)[O-])CCC2,-3,3,53*,9,-4,-65,-3
Cc1ccccc1-c1cnc(C(O)c2ccc(-c3ccccc3)cc2)[nH]1 (stereo not drawn),nt,nt,41*,nt,nt,nt,20
Cc1cc(Nc2ccc(C)c(C)c2)c2ccccc2n1,-6,-8,-40,8,13,-3,nt
COc1cccc(-n2c(O)c(C=NCc3ccccn3)c3ccccc3c2=O)c1,-10,-8,13,2,2,-5,nt
CC(C)c1ccc(CNc2cc(N3CCCC3)ccc2[N+](=O)[O-])cc1,-17,1,24,-4,22,-7,nt
Cc1cc([N+](=O)[O-])nn1CCCC(=O)N1CCN(c2ccccc2)CC1,7,2,41*,1,-7,-2,9
CCCCCCN1C[C@@H](O)[C@H](n2cc(COC(=O)c3ccccc3)nn2)C[C@@H]1c1ccc(C)cc1,nt,nt,14,nt,nt,nt,nt
SMILES,SENP6 inh,SENP8 block-1,SENP8 block-2,SENP7 block,Apaf1 inhib,UBC13 inh,SENP8 inh conf
CC1=NN(c2ccccc2)C(=O)C1C(=S)SC1CC(=O)NC1=O (stereo not drawn),nt,nt,45*,nt,nt,nt,17
O=C(Nc1ccccc1)c1ccc(Nc2c([N+](=O)[O-])cc([N+](=O)[O-])c3ccccc23)cc1,9,-5,56*,-4,3,-78,31
Cc1[nH]n(-c2ccc(F)cc2)c(=O)c1/C=N/c1sc2c(c1C#N)CCCC2,11,8,48*,8,25,-13,23
CSc1cccc(NC(=S)N(CCCN2CCCC2)Cc2cccs2)c1,-2,1,46*,-5,-15,17,-4
COc1cc(/C=C2\SC(=O)N(Cc3ccc(F)cc3)C2=O)cc([N+](=O)[O-])c1O,7,7,40*,-4,17,-80,21
CCCCN1CC(N2CCN(CCN(C)C)CC2)CS1(=O)=O (stereo not drawn),nt,nt,20,nt,nt,nt,nt
CCCCCC(=O)N1C[C@H](O)[C@@H](n2cc(C3CC3)nn2)C[C@@H]1c1ccc(C)cc1,nt,nt,3,nt,nt,nt,nt
COc1ccc(NCC(=O)N/N=C2\CCc3ccccc32)cc1,15,-1,40*,9,-16,10,26
O=C(c1ncn(Cc2ccccc2)c1C(=O)N1CCc2ccccc2C1)N1CCc2ccccc2C1,-8,-8,52*,-1,33,-14,58*
CN1OC[C@@H]2CN(Cc3ccc(Cl)cc3)[C@H](c3cccc(Br)c3)C[C@@H]21,nt,nt,-3,nt,nt,nt,nt
O=[N+]([O-])c1ccc(N/N=C/c2sc(N3CCOCC3)nc2-c2ccccc2)c(S(=O)(=O)Nc2ccc(Cl)cc2)c1,nt,nt,53*,nt,nt,nt,20
CCOC(=O)C1CCN(c2c(NCCCN(CC)c3ccccc3)c(=O)c2=O)CC1,0,-3,8,-5,0,-13,nt
Nc1ccn([C@@H]2O[C@H](C(=O)NCc3ccc4c(c3)OCO4)[C@@H](O)[C@H]2O)c(=O)n1,nt,nt,18,nt,nt,nt,nt
Cc1ccc2[nH]c3c(c2c1)CN(C(=O)CN1CCCCC1)CC3,2,-11,nt,-9,-16,1,nt
Cc1ccc(C(C#N)c2ccc3c(C(F)(F)F)cc(C(F)(F)F)nc3n2)cc1 (stereo not drawn),-22,6,43*,-3,-3,-91,11
COc1ccc(N/C=C/C(=O)c2ccc(C)cc2)c([N+](=O)[O-])c1,12,12,44*,31,-1,-43,12
CCNC(=S)NNc1ccccc1,0,3,43*,-1,-4,3,2
C/C(=N\Nc1nc2ccccc2[nH]1)c1ccc([N+](=O)[O-])cc1,-12,1,54*,-10,9,-55,4
COc1cc(N(C)C)c([N+](=O)[O-])cc1C(=O)NC(C)CNc1ccc([N+](=O)[O-])cc1Cl (stereo not drawn),-22,-13,42*,-8,5,-26,26
CCOC(=O)C1=CCC(c2cc3ccc(OC)cc3n2C(=O)OC(C)(C)C)NC1 (stereo not drawn),nt,nt,-387,nt,nt,nt,nt
O=C(Nc1ccc(N2CCCCC2)cc1)c1ccc2ccccc2n1,38,31,40*,39,19,-8,15
Cc1nnc(SC/C=C/c2ccccc2)n(N)c1=O,1,3,8,-2,-17,-2,nt
O=S(=O)(Cc1ccccc1)NCc1cccnc1,-7,9,-3,3,-5,-2,nt
